Each block holds one compound with its values, some of them ahead of it. Calls of active or inactive are those of the source. No cut-off for these calls is given here.
Columns and labels:
SGC-7901 [1] = assay: Antiproliferative activity against human SGC-7901 cells measured after 48 hrs by MTT assay; format: functional, cell-based; settings: SGC-7901, 48 h
Summary of the method: (§1)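 Cells grown to log phase in RPMI 1640 with 10% FBS, seeded at 3 × 10⁴ cells/mL, and preincubated 24 h at 37 °C, 5% CO₂. Compounds were added at pre-set concentrations to 6 wells each, with doxorubicin as reference, and exposed for 48 h. MTT was then added and absorbance read at 570 nm.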

SMMC-7721 = assay: Antiproliferative activity against human SMMC-7721 cells measured after 48 hrs by MTT assay; format: functional, cell-based; settings: SMMC-7721, 48 h; summary of the method: as §1
HeLa = assay: Antiproliferative activity against human HeLa cells measured after 48 hrs by MTT assay; format: functional, cell-based; summary of the method: as §1
HepG2 [2] = assay: Antiproliferative activity against human HepG2 cells measured after 48 hrs by MTT assay; format: functional, cell-based; settings: HepG2, 48 h; summary of the method: as §1
SGC-7901 [3] = assay: Induction of apoptosis in human SGC-7901 cells assessed as early apoptotic cells at 4 uM incubated for 48 hrs by Annexin V-FITC/propidium iodide staining based flow cytometry (reference value: 2.12%); format: functional
Summary of the method: (§2)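 SGC-7901 cells treated 48 h at three concentrations; untreated cells served as control. Harvested cells were suspended in annexin-binding buffer (1 × 10⁶ cells/mL), incubated with annexin V-FITC for 15 min, then PI for 5 min at 4 °C in the dark, and analysed immediately by flow cytometry. Quadrants scored necrotic/late apoptotic, early apoptotic and normal cells. At least 3 runs.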

SGC-7901 [4] = assay: Induction of cell cycle arrest in human SGC-7901 cells assessed as accumulation in S phase at 4 uM incubated for 48 hrs by PI staining based flow cytometry analysis (reference value: 37.4%); format: functional
SGC-7901 [5] = assay: Induction of cell cycle arrest in human SGC-7901 cells assessed as accumulation in G2 phase at 4 uM incubated for 48 hrs by PI staining based flow cytometry analysis (reference value: 24.6%); format: functional
SGC-7901 [6] = assay: Induction of apoptosis in human SGC-7901 cells assessed as viable cells at 4 uM incubated for 48 hrs by Annexin V-FITC/propidium iodide staining based flow cytometry (reference value: 96.7%); format: functional; settings: read-out: Activity; summary of the method: as §2
SGC-7901 [7] = assay: Induction of cell cycle arrest in human SGC-7901 cells assessed as accumulation in S phase at 2 uM incubated for 48 hrs by PI staining based flow cytometry analysis (reference value: 37.4%); format: functional
SGC-7901 [8] = assay: Induction of cell cycle arrest in human SGC-7901 cells assessed as accumulation in G1 phase at 4 uM incubated for 48 hrs by PI staining based flow cytometry analysis (reference value: 38.1%); format: functional
HepG2 [9] = assay: Antitumor activity against human HepG2 cells xenografted in Kunming mouse assessed as reduction in tumor weight at 60 mg/kg, po administered once daily for consecutive 10 days (reference value: 2.01+/-0.09g); format: functional; settings: time 10 day
Summary of the method: (§3)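 Kunming mice (SPF, male or female, 20 ± 2 g) inoculated subcutaneously in the right front armpit with seven-day-old ascites (0.2 mL, 2 × 10⁶ cells). After 24 h, randomized into groups of 10 and weighed. Dosed by oral gavage at 60 mg/kg/day or given normal saline (10 mL/kg) once daily for ten days. Killed on day 11 and tumors weighed. Inhibition rate = (Wcontrol − Wtreated)/Wcontrol × 100%.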

SGC-7901 [10] = assay: Induction of cell cycle arrest in human SGC-7901 cells assessed as accumulation in G2 phase at 2 uM incubated for 48 hrs by PI staining based flow cytometry analysis (reference value: 24.6%); format: functional
SGC-7901 [11] = assay: Induction of apoptosis in human SGC-7901 cells assessed as necrotic cells at 4 uM incubated for 48 hrs by Annexin V-FITC/propidium iodide staining based flow cytometry (reference value: 0.067%); format: functional; summary of the method: as §2
SGC-7901 [12] = assay: Induction of apoptosis in human SGC-7901 cells assessed as viable cells at 2 uM incubated for 48 hrs by Annexin V-FITC/propidium iodide staining based flow cytometry (reference value: 96.7%); format: functional; settings: read-out: Activity; summary of the method: as §2
[13] = Toxicity in Kunming mouse xenografted with […] cells assessed as body weight at 60 mg/kg, po administered once daily for consecutive 10 days (reference value: 19.15 to 19.87g); format: organism-based; settings: in vivo, 240 h, time 10 day; summary of the method: as §3
SGC-7901 [14] = assay: Induction of apoptosis in human SGC-7901 cells assessed as early apoptotic cells at 1 uM incubated for 48 hrs by Annexin V-FITC/propidium iodide staining based flow cytometry (reference value: 2.12%); format: functional; summary of the method: as §2
[15] = biological target: Telomerase reverse transcriptase (Homo sapiens, UniProt O14746); assay: Inhibition of telomerase activity in human SGC-7901 cells incubated for 24 hrs by TRAP-PCR-ELISA assay; format: cell-based
Sequence of Telomerase reverse transcriptase (O14746 whole entry): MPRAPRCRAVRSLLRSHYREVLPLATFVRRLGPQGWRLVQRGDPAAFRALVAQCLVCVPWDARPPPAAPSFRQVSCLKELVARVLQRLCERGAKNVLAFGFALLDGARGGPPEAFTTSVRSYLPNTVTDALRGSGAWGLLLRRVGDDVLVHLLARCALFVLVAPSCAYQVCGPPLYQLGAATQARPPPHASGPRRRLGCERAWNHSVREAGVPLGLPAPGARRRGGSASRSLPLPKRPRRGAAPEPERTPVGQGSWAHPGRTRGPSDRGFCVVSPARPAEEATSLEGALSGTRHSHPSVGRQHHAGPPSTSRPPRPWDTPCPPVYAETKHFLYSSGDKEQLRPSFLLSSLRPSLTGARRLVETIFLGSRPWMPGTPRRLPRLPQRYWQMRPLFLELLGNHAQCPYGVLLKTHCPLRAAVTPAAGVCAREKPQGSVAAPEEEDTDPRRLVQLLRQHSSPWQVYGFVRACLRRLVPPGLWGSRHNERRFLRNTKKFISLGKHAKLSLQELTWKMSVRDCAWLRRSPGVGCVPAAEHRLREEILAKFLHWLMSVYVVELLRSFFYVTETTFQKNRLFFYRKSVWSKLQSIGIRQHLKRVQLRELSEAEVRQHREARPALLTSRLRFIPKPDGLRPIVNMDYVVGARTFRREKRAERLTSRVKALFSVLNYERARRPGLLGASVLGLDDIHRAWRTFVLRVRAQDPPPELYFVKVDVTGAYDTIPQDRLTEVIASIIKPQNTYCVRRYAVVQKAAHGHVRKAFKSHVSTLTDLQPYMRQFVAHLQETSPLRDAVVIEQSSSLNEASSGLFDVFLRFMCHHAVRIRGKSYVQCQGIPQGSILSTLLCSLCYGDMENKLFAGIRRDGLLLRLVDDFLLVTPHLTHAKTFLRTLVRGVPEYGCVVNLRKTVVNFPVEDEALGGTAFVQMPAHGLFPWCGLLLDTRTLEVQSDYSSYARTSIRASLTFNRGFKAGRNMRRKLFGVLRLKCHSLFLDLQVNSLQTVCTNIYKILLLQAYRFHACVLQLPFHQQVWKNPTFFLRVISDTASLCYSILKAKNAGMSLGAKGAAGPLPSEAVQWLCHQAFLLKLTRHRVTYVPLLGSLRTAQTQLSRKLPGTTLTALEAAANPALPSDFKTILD
Summary of the method: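 Extract was mixed with TRAP reaction mix, incubated 25 °C for 30 min, then 35 PCR cycles (94/50/72 °C). Products detected by anti-DIG-peroxidase ELISA at 490 nm; mean ± SD.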

SGC-7901 [16] = assay: Induction of mitochondrial membrane potential loss in human SGC-7901 cells assessed as increase in green fluorescence intensity at 1 to 4 uM incubated for 48 hrs by JC-1 staining based flow cytometry; format: functional, cell-based; settings: dose 1-4 µM
Summary of the method: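 Gastric cancer cells seeded at 2 × 10⁵ per well and treated 48 h at […]. Cells were detached with 0.5% trypsin, stained with JC-1 for 0.5 h at 37 °C, 5% CO₂ in the dark, washed twice in JC-1 buffer, and analysed by flow cytometry. Read-out was red aggregate versus green monomer fluorescence. At least 3 runs.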

SGC-7901 [17] = assay: Induction of apoptosis in human SGC-7901 cells assessed as late apoptotic cells at 2 uM incubated for 48 hrs by Annexin V-FITC/propidium iodide staining based flow cytometry (reference value: 1.11%); format: functional; summary of the method: as §2
CCRF S-180 [18] = assay: Antitumor activity against mouse S180 cells allografted in Kunming mouse assessed as tumor growth inhibition at 60 mg/kg, po administered once daily for consecutive 10 days; format: functional; settings: CCRF S-180, 240 h, time 10 day, read-out: TGI; summary of the method: as §3
SGC-7901 [19] = assay: Induction of apoptosis in human SGC-7901 cells assessed as necrotic cells at 1 uM incubated for 48 hrs by Annexin V-FITC/propidium iodide staining based flow cytometry (reference value: 0.067%); format: functional; summary of the method: as §2
SGC-7901 [20] = assay: Induction of cell cycle arrest in human SGC-7901 cells assessed as accumulation in G2 phase at 1 uM incubated for 48 hrs by PI staining based flow cytometry analysis (reference value: 24.6%); format: functional
SGC-7901 [21] = assay: Induction of apoptosis in human SGC-7901 cells assessed as early apoptotic cells at 2 uM incubated for 48 hrs by Annexin V-FITC/propidium iodide staining based flow cytometry (reference value: 2.12%); format: functional; summary of the method: as §2
SGC-7901 [22] = assay: Induction of cell cycle arrest in human SGC-7901 cells assessed as accumulation in G1 phase at 2 uM incubated for 48 hrs by PI staining based flow cytometry analysis (reference value: 38.1%); format: functional
[23] = Toxicity in Kunming mouse allografted with mouse S180 cells assessed as body weight at 60 mg/kg, po administered once daily for consecutive 10 days (reference value: 19.38 to 19.99g); format: organism-based, CCRF S-180; settings: in vivo, 240 h, time 10 day; summary of the method: as §3
SGC-7901 [24] = assay: Induction of cell cycle arrest in human SGC-7901 cells assessed as accumulation in G1 phase at 1 uM incubated for 48 hrs by PI staining based flow cytometry analysis (reference value: 38.1%); format: functional
SGC-7901 [25] = assay: Induction of apoptosis in human SGC-7901 cells assessed as viable cells at 1 uM incubated for 48 hrs by Annexin V-FITC/propidium iodide staining based flow cytometry (reference value: 96.7%); format: functional; settings: read-out: Activity; summary of the method: as §2
CCRF S-180 [26] = assay: Antitumor activity against mouse S180 cells allografted in Kunming mouse assessed as reduction in tumor weight at 60 mg/kg, po administered once daily for consecutive 10 days (reference value: 2.02+/-0.19g); format: functional; settings: time 10 day; summary of the method: as §3
HepG2 [27] = assay: Antitumor activity against human HepG2 cells xenografted in Kunming mouse assessed as tumor growth inhibition at 60 mg/kg, po administered once daily for consecutive 10 days; format: functional; settings: HepG2, 240 h, time 10 day, read-out: TGI; summary of the method: as §3
SGC-7901 [28] = assay: Induction of cell cycle arrest in human SGC-7901 cells assessed as accumulation in S phase at 1 uM incubated for 48 hrs by PI staining based flow cytometry analysis (reference value: 37.4%); format: functional
SGC-7901 [29] = assay: Induction of apoptosis in human SGC-7901 cells assessed as late apoptotic cells at 1 uM incubated for 48 hrs by Annexin V-FITC/propidium iodide staining based flow cytometry (reference value: 1.11%); format: functional; summary of the method: as §2
SGC-7901 [30] = assay: Induction of apoptosis in human SGC-7901 cells assessed as necrotic cells at 2 uM incubated for 48 hrs by Annexin V-FITC/propidium iodide staining based flow cytometry (reference value: 0.067%); format: functional; summary of the method: as §2
SGC-7901 [31] = assay: Induction of apoptosis in human SGC-7901 cells assessed as late apoptotic cells at 4 uM incubated for 48 hrs by Annexin V-FITC/propidium iodide staining based flow cytometry (reference value: 1.11%); format: functional; summary of the method: as §2

SMILES: COc1cc(OC)c(C(=O)c2ccc(OC)c(OCC(=O)OC[C@@H]3C=C[C@H](n4cc(C)c(=O)[nH]c4=O)O3)c2)cc1OC
- IC50 (HepG2 [2]): 28.6 µM
- IC50 (SGC-7901 [1]): 31.4 µM
- IC50 (SMMC-7721): 20.1 µM
- IC50 (HeLa): 28.6 µM

SMILES: COc1ccc(C(=O)c2ccccc2Cl)cc1OCC(=O)OC[C@@H]1C=C[C@H](n2cc(C)c(=O)[nH]c2=O)O1
- IC50 (SMMC-7721): 40.6 µM
- IC50 (HeLa): 45.8 µM

SMILES: COc1ccc(C(=O)c2ccc(F)cc2)cc1OCC(=O)OC[C@@H]1C=C[C@H](n2cc(C)c(=O)[nH]c2=O)O1
- IC50 (HepG2 [2]): 38 µM
- IC50 (SGC-7901 [1]): 29.1 µM
- IC50 (SMMC-7721): 40.3 µM
- IC50 (HeLa): 36.3 µM

SMILES: COc1ccc(C(=O)c2ccc([N+](=O)[O-])cc2)cc1OCC(=O)OC[C@@H]1C=C[C@H](n2cc(C)c(=O)[nH]c2=O)O1
- IC50 (SGC-7901 [1]): 48.1 µM
- IC50 (HeLa): 50.2 µM

These reach a lower IC50 (HeLa). Values come first.

- IC50 (HepG2 [2]): 15 µM
- IC50 (SGC-7901 [1]): 23.4 µM
- IC50 (SMMC-7721): 21.2 µM
- IC50 (HeLa): 12.8 µM
SMILES: COc1ccc(C(=O)c2cc(OC)c(OC)c(OC)c2)cc1OCC(=O)OC[C@@H]1C=C[C@H](n2cc(C)c(=O)[nH]c2=O)O1

- IC50 (SGC-7901 [1]): 3.41 µM
- IC50 (SMMC-7721): 1.95 µM
- IC50 (HeLa): 3.99 µM
SMILES: COc1cccc2c1C(=O)c1c(O)c3c(c(O)c1C2=O)C[C@@](O)(C(=O)CO)C[C@@H]3O[C@H]1C[C@H](N)[C@H](O)[C@H](C)O1 [DOXORUBICIN]

- IC50 (HepG2 [2]): 3.15 µM
- IC50 [15]: 7.01 µM
- IC50 (SGC-7901 [1]): 0.77 µM
- IC50 (SMMC-7721): 0.82 µM
- IC50 (HeLa): 1.58 µM
SMILES: COc1cccc(C(=O)c2ccc(OC)c(OC(=O)CCC(=O)OC[C@@H]3C=C[C@H](n4cc(C)c(=O)[nH]c4=O)O3)c2)c1
- Activity (SGC-7901 [3]): 26.4%
- Activity (SGC-7901 [4]): 23.2%
- Activity (SGC-7901 [5]): 60.9%
- viability at 4 µM (SGC-7901 [6]): 40.2%
- Activity (SGC-7901 [7]): 28.9%
- Activity (SGC-7901 [8]): 15.8%
- Activity (HepG2 [9]): 1.04 g
- Activity (SGC-7901 [10]): 42.6%
- Activity (SGC-7901 [11]): 0.3%
- viability at 2 µM (SGC-7901 [12]): 61.8%
- Activity [13]: 26.34 g
- Activity (SGC-7901 [14]): 7.34%
- Activity (SGC-7901 [16]): Active
- Activity (SGC-7901 [17]): 19.7%
- inhibition in vivo at 60 mg/kg (CCRF S-180 [18]): 40.6%
- Activity (SGC-7901 [19]): 0.07%
- Activity (SGC-7901 [20]): 30%
- Activity (SGC-7901 [21]): 18.3%
- Activity (SGC-7901 [22]): 28.5%
- Activity [23]: 24.25 g
- Activity (SGC-7901 [24]): 32.9%
- viability at 1 µM (SGC-7901 [25]): 86.6%
- Activity (CCRF S-180 [26]): 1.2 g
- inhibition in vivo at 60 mg/kg (HepG2 [27]): 48.5%
- Activity (SGC-7901 [28]): 37.1%
- Activity (SGC-7901 [29]): 5.96%
- Activity (SGC-7901 [30]): 0.282%
- Activity (SGC-7901 [31]): 33.2%
